# Beta cell apopt: beta cell apoptosis inhibition. protection from apoptosis, % (test concentration not listed). INS-1E cytokine-induced death, ATP luminescence, 48 h; percent of positive-control rescue, neutral wells zero. 300,000 compounds, 0.8% hits;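 active means Every replicate reaches about 75%, or at least half do and their mean reaches it too, limit read from the data; inconclusive means At least half of replicates reach the limit but their mean does not; inactive means Under half of replicates reach the limit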;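 further: 0% = cytokine-treated negative control wells and 100% = positive control rescue; higher means more ATP so stronger rescue from cytokine killing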
# Mot1-301 SUMO: SUMOylation pathway inhibition by Mot1-301 growth rescue | growth rescue, % at 18.8 µM | AID 2716 | 320,000 compounds, 1% hits | S. cerevisiae Mot1-301 growth rescue, ATP luminescence, 38.5C; percent above DMSO median, 100 means doubled;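 active means every valid replicate shows activation above 250% relative to neutral control wells; inactive means the rest, any valid replicate at or below 250%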;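 further: OY570 slx delta 5 strain wells were the positive control but not used for scaling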
# CSC inhib: cancer stem cell inhibition | cancer stem cell-like cells viability, luminescence | inhibition, % at 7.5 µM | 300,000 compounds, 1.1% hits | AID 2717; in the data active means inhibition above about 75%; inconclusive means no clear call, values can overlap the other calls; tested in HMLE shEcad cells
# Efflux pump mplx: inhibitors of Candida antifungal efflux pumps expressed in yeast. S. cerevisiae Candida pump triplex, Nile Red efflux. inhibition, % at 10 µM. 330,000 compounds, 0.44% hits. AID 485275;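 active means plate passing quality check with inhibition over a set limit, or well fluorescence over plate mean plus 4 SD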;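 further: Nile Red retained in pooled yeast measured as flow cytometry median fluorescence; 0% = buffer negative control and 100% = Enniatin B positive control; higher means more Nile Red kept so more efflux inhibition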
# T cruzi inh: blocks replication of Trypanosoma cruzi; T. cruzi beta-gal in NIH3T3, luminescence, 90 h; inhibition, % (no concentration beside the values); 300,000 compounds, 1.4% hits; AID 1885;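 active means mean inhibition across valid replicates above about 55%, limit read from the data; inconclusive means mean below that limit but half or more replicates reach it; inactive means mean below it, under half of replicates reach it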;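 further: signal also drops with host cell toxicity which is not excluded here; 0% = plate median of DMSO wells and 100% = zero luminescence signal; higher percent means less beta-gal luminescence so fewer parasites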
#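 assay system = mouse NIH/3T3 fibroblasts infected with β-gal-expressing T. cruzi Tulahuen C4 | input = 5,000 NIH/3T3 host cells per well | buffer or medium = DMEM plus 2% FBS | timing = 3 h host attachment, then at least 90 h co-culture | measured by = GalScreen luminescence, 60 min | evaluation = luminescence reflecting intracellular parasite burden, expressed as percent inhibition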
# WT yeast gro inh: growth inhibition of WT yeast, mitochondrial fusion screen | mitochondrial fusion phenotypic screen, WT strain | 190,000 compounds, 2.1% hits | inhibition, % at 10 µM | AID 1362; in the data active means inhibition above about 58%; tested in S. cerevisiae
# * marks the source's active call; other numbers are inactive results; ? = inconclusive; / = no result shown. Shown are actives, neighbours in structure and some others; about 4.8% of the full set was active somewhere.
SMILES,Beta cell apopt,Mot1-301 SUMO,CSC inhib,Efflux pump mplx,T cruzi inh,WT yeast gro inh
O=C(Nc1ccc(Cl)c(Cl)c1)c1ccccc1,3,42,11,0,/,/
Fc1cccc(-c2cc3nc4c(c(N5CCOCC5)n3n2)CCCC4)c1,-6,94,-5,0,18,-1
O=C(NN1CCOCC1)c1ccc(Cl)cc1[N+](=O)[O-],0,-10,-11,0,3,/
COc1ccc(Sc2ccc(-c3nc4cnccn4c3NC3CCCCC3)cc2OC)cc1,4,-6,104*,0,/,/
COc1cc2c(cc1OC)CN(Cc1cc(OC)c(O)c(OC)c1)CC2,-1,/,10,0,1,-1
O=C(NCc1ccc(F)cc1)c1ccc(CS(=O)Cc2ccccc2Cl)o1 (configuration not stated),12,1,-2,0,0,/
CCC1SC2=NC(C)=C(C(=O)OC)C(c3ccc(C)cc3)N2C1=O (configuration not stated),-5,63,-2,0,2,2
Cc1ccc(N=Nc2cc(C)ccc2O)c(C)c1,1,-3,3,0,1,/
Cc1c(C#N)c(NC(=O)CCl)n(Cc2cccs2)c1C,6,578,-1,0,61*,-20
CCN(CC)C(=O)CN1C(=O)C2(OCC(C)(C)CO2)c2ccccc21,0,0,-20,0,/,/
O=C1c2ccccc2C(Nc2ccc(Cl)cn2)N1Cc1ccccc1 (configuration not stated),21,32,7,0,20,71*
CCN(CC1CCCN(CCc2cccc(OC)c2)C1)C(=O)c1ccc(COC)o1 (configuration not stated),-1,-8,17,0,77*,/
Cc1cc(Oc2ccc(-c3ccccc3)cc2)nc(N2CCOCC2)n1,1,3,27,0,22,19
Cc1ccc(CNC(=O)c2ccc(N3CCCC3=O)cc2)cc1,-16,-19,-4,0,-11,8
O=C(OCC(=O)N1CCN(c2ccccc2)CC1)c1ccc(O)cc1O,4,-10,10,0,-9,/
O=C(N1CCCCC1)N1CCN(S(=O)(=O)c2cccc([N+](=O)[O-])c2)CC1,1,5,-12,0,-2,/
Cc1cccc(CN(C)CCc2ccccn2)c1,-5,486,-1,0,61*,-11
CN(C)CCOCCOc1ccc(Cl)cc1Br,-6,-3,-3,0,64*,6
Cc1cc(C(=O)CSc2nncs2)c(C)n1Cc1ccco1,5,-12,-4,0,-8,-9
CCCN1C/C(=C/c2ccc3c(c2)OCO3)C(=O)/C(=C/c2ccc3c(c2)OCO3)C1,-3,24,87*,0,-2,3
O=C(Nc1ccc(N2CCOCC2)cc1)c1cc(F)c(F)cc1Cl,-4,5,3,1,-7,-1
CCCCCN(C(=O)CCC(=O)OC(C)C(=O)Nc1cccc(C#N)c1)c1c(N)n(CCCC)c(=O)[nH]c1=O (configuration not stated),3,303*,0,0,-8,/
O=[N+]([O-])c1ccc(NCCCN2CCOCC2)c([N+](=O)[O-])c1,1,600*,-23,0,0,-28
COc1ccc(N/N=C(/N=Nc2nc(C)cc(=O)[nH]2)c2ccccc2)cc1,91*,-21,4,0,44,47
CC(C)Oc1ccc(S(=O)(=O)N2CCOCC2)cc1NC(=O)C(C)Oc1ccc(F)cc1 (configuration not stated),0,-14,0,0,12,/
SMILES,Beta cell apopt,Mot1-301 SUMO,CSC inhib,Efflux pump mplx,T cruzi inh,WT yeast gro inh
O=C(CNC(=O)C1COc2ccccc2O1)N/N=C\c1ccc(Cl)cc1 (configuration not stated),-2,127,-5,0,7,/
COc1ccc(NC(=S)N(CCc2c(C)[nH]c3ccc(C)cc23)Cc2ccco2)cc1,-2,3,3,0,26,69*
CN1CCN(c2ccc(S(=O)(=O)N3CCCCC3)cc2NC(=O)c2ccc(C#N)cc2)CC1,-3,6,1,-1,56*,-14
Cc1cc(C)nc(NC(=S)Nc2ccc(Br)cc2Cl)c1,-1,2,-13,0,-6,2
CC(C)CC(=O)NC(=S)N(Cc1ccccc1)Cc1ccccc1,-2,35,3,0,-12,64*
Cc1ccccc1C(=O)NCC(C)NC(=O)c1ccccc1C (configuration not stated),10,-13,3,0,-17,/
COc1ccc(-c2nc(CSCC(=O)NC3CCCC3)c(C)o2)cc1OC,5,7,-9,0,3,/
CC1(C)NC(=O)N(CN2C(=O)NC(C)(C)C2=O)C1=O,/,-5,-14,0,7,-22
CCONc1ncnc2nonc12,-8,-4,0,0,-7,-16
COc1ccc(C2CC(=O)c3cnc(Nc4cc(C)cc(C)c4)nc3C2)cc1 (configuration not stated),-3,5,0,0,32,69*
CCOc1cc(N2CCOCC2)c(OCC)cc1NC(=O)CN1CCC(Cc2ccccc2)CC1,-4,2,84*,0,62*,57
CN1/C(=C\C(=O)Nc2ccc(F)cc2)C(C)(C)c2ccccc21,15,2,33,0,25,74*
Cc1ccc(O)c(-c2cc(-c3cccc(Br)c3)n[nH]2)c1,14,280*,12,0,6,93
CCOc1ccccc1NC(=O)C(NCC1(N2CCCCC2)CCCCC1)c1ccccc1 (configuration not stated),11,-15,-11,0,36,26
O=[N+]([O-])c1cc(Br)c(OCc2nnc(-c3ccccc3)o2)c(Br)c1,-4,3,13,0,67*,2
COc1cccc2sc(Nc3nc(-c4ccccn4)cs3)nc12,111*,8,/,0,75*,63*
O=S(=O)(NCc1ccccc1)[C@@H]1CC2C=CC1C2 (some centres not stated),0,-3,-9,0,/,/
O=C(NCC1CCCO1)c1cc2c([nH]c3ccccc32)c(-c2cccc(Br)c2)n1 (configuration not stated),58,174,34,0,55*,/
COc1cc(/C=C2\SC(=O)N(c3ccccc3Cl)C2=O)cc([N+](=O)[O-])c1O,/,/,/,/,8,83*
C#CCOCCOCCOCCNc1nc(N2CCN(C(=O)CCCCCCCCCCNC(=O)Cn3cc(CCCCCN)nn3)CC2)nc(N2CCN(C(=O)CCCCCCCCCCNC(=O)[C@H]([C@@H](C)CC)n3cc(CCCCN=C(N)N)nn3)CC2)n1,86*,-21,161*,1,/,/
COCC(=O)n1nc(-c2ccc(C)cc2)nc1NCc1ccc(F)cc1,/,/,/,/,/,6
CCOC(=O)c1c(CSc2ccc(C)cc2)oc2ccc(O)cc12,-7,-3,135*,0,6,7
